From ChEMBL document CHEMBL1123537, “Carbocyclic analogues of 5-halocytosine nucleosides” (1986)
≈ marks a conversion by molar mass, not a printed value.

Key:
Vero [1] = experiment: Compound was tested for antiviral activity against Herpes Simplex Virus-2(MS strain) in vero cells (african green monkey kidney cells); type: functional, Chlorocebus sabaeus
Vero [2] = experiment: Compound was tested for its potency against Herpes Simplex Virus-2 (MS strain) in vero cells (african green monkey kidney cells); type: functional; conditions: Chlorocebus sabaeus
[3] = test system: Epidermoid carcinoma cell line; experiment: Compound was tested for its antiviral activity against Herpes Simplex Virus-1(HF strain) in human epidermoid carcinoma cells (H.Ep.-2) measured as virus rating (VR).; type: functional
How it was run: (§1)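 […] HSV-1 strain HF in human H.Ep.-2 monolayers (MEM, 5% calf serum growth, 2% FBS maintenance), 32 CCID50/well, in triplicate wells. Seven compound concentrations in half-log10 steps were used, cytotoxic to noncytotoxic. Plates were kept at 37 °C for 4 or 5 days; microscopic CPE was scored 0 (none) to 4 (100%) and a virus rating was calculated from the scores, with ara-A as positive control.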

MDCK [4] = experiment: Compound was tested for antiviral activity against influenza virus (Ao) in MDCK cells; type: functional, Canis lupus familiaris
How it was run: (§2)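 MDCK monolayers were infected at 32 CCID50 per well, in triplicate, with seven serial half-log10 compound dilutions spanning cytotoxic to noncytotoxic levels. Media were reinforced BME or MEM with 2% FBS, or MEM with trypsin (15 or 10 μg/mL). Plates were held 4–5 days at 37 °C, CPE was scored 0–4, and VR, ratio to ribavirin VR, and MIC50 were derived.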

[5] = Ratio of the VR of the C-cytosine nucleoside to the VR of ribavirin; type: functional
How it was run: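 Influenza A (A0/PR/8/34 in MDCK; A2/Aichi/2/68 in primary rhesus monkey kidney) CPE-inhibition in monolayers with various media (reinforced BME or MEM plus serum, or trypsin-containing MEM). Triplicate wells at 32 CCID50/well, seven serial half-log10 concentrations spanning cytotoxic to noncytotoxic, 37 °C 4 or 5 days. CPE scored 0–4 microscopically; VR by modified Ehrlich method, divided by concurrent ribavirin VR.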

MDCK [6] = experiment: (§3) Compound was tested for its potency against influenza virus (Ao) in MDCK cells; type: functional; conditions: Canis lupus familiaris; how it was run: as §2
[7] = test system: Epidermoid carcinoma cell line; experiment: Compound was tested for its potency against Herpes Simplex Virus-1(HF strain) in human epidermoid carcinoma cells; type: functional; how it was run: as §1
MDCK [8] = experiment: as §3; type: functional, Canis lupus familiaris; how it was run: as §2
Oryctolagus cuniculus = species on record: Oryctolagus cuniculus; experiment: Compound was tested for antiviral activity against Herpes Simplex Virus-1 (377 strain) in primary rabbit kidney cells; type: functional
How it was run: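 Primary rabbit kidney monolayers (MEM; 5% calf serum growth, 2% FBS maintenance) were challenged with HSV-1 E-377 (TK+), 32 CCID50/well, in triplicate. Seven half-log10 dilutions ranged from cytotoxic to noncytotoxic, with cytotoxicity and uninfected controls. After 4–5 days at 37 °C, CPE was scored 0–4 and converted to VR; ara-A ratio and 50% CPE-inhibitory concentration (MIC50) were also determined.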

Vero [9] = experiment: C(compound) was tested for antiviral activity against Herpes Simplex Virus-2(MS strain) in vero cells (african green monkey kidney cells); type: functional, Chlorocebus sabaeus

`Nc1nc(=O)n([C@@H]2C[C@H](CO)[C@@H](O)[C@@H]2O)cc1I` showed a VR (Vero [1]) of 2.2, an MIC50 (Vero [2]) of 197 µg/mL (≈ 537 µM) and a VR [3] of 0.

For `Nc1nc(=O)n(C2CC(CO)C(O)C2O)cc1Br` (centres undefined), the VR (MDCK [4]) was 1.5, the Ratio [5] was 0.36 and the MIC50 (MDCK [6]) was 150 µg/mL (≈ 469 µM).

`Nc1ccn([C@@H]2C[C@H](CO)[C@@H](O)[C@H]2O)c(=O)n1` showed a VR (MDCK [4]) of 3.5, an MIC50 [7] of 71 µg/mL (≈ 294 µM) and a VR (Vero [1]) of 3.2. It also gave an MIC50 (Vero [2]) of 2.4 µg/mL (≈ 9.95 µM), a Ratio [5] of 0.73 and a VR [3] of 0.8. It also gave an MIC50 (MDCK [6]) of 2.6 µg/mL (≈ 10.8 µM).

With `Nc1nc(=O)n(C2CC(CO)C(O)C2O)cc1Cl` (centres undefined) the VR (MDCK [4]) was 0.4 and the Ratio [5] was 0.1.

In the case of `Nc1nc(=O)n(C2CC(O)C(CO)C2)cc1Br` (centres undefined), the VR (Vero [1]) was 2.6, the MIC50 (Vero [2]) was 62 µg/mL (≈ 204 µM) and the VR [3] was 0.

With `Nc1nc(=O)n(C2CC(O)C(CO)C2)cc1I` (centres undefined) the VR (Vero [1]) was 1, the MIC50 (Vero [2]) was 340 µg/mL (≈ 968 µM) and the VR [3] was 0.

`Nc1nc(=O)n(C2CC(CO)CC2O)cc1I` (centres undefined) gave a VR (MDCK [4]) of 0 and a VR (MDCK [8]) of 0.5.

For `Nc1ccn(C2CC(CO)CC2O)c(=O)n1` (centres undefined), the VR (MDCK [4]) was 0.1 and the VR [3] was 0.

In the case of `Nc1ccn([C@@H]2C[C@H](CO)[C@@H](O)[C@@H]2O)c(=O)n1`, the VR (MDCK [4]) was 0.8, the MIC50 (Oryctolagus cuniculus) was 30 µg/mL (≈ 124 µM) and the VR (Oryctolagus cuniculus) was 1.8. For the same molecule, the MIC50 [7] was 95 µg/mL (≈ 394 µM), the VR (Vero [1]) was 2.4 and the MIC50 (Vero [2]) was 13 µg/mL (≈ 53.9 µM). The Ratio [5] was 0.2, the VR [3] was 0.6 and the MIC50 (MDCK [6]) was 312 µg/mL (≈ 1290 µM).

`Nc1nc(=O)n(C2CC(O)C(CO)C2)cc1Cl` (centres undefined) gave a VR (Vero [1]) of 0.7 and an MIC50 (Vero [2]) of 270 µg/mL (≈ 1040 µM).

`Nc1nc(=O)n([C@@H]2C[C@H](CO)[C@@H](O)[C@H]2O)cc1I` showed a VR (MDCK [4]) of 0.2 and a VR (Vero [1]) of 0.

For `Nc1ccn(C2CC(O)C(CO)C2)c(=O)n1` (centres undefined), the VR (MDCK [4]) was 0, the MIC50 (Oryctolagus cuniculus) was under 26 µg/mL and the VR (Oryctolagus cuniculus) was 2.6. For the same molecule, the MIC50 (Vero [2]) was 44 µg/mL (≈ 195 µM), the VR [3] was 0 and the VR (Vero [9]) was 1.9.
